# Screening results from PubChem BioAssay.
# Rows were chosen to be rich in hits. Some 1.2% of all compounds tested hit in one or more screens of this group.
# PKA kinase inh = blocks human protein kinase A activity; inhibition, % at 6 µM; 65,000 tested, 0.1% active; PKA Kemptide phosphorylation, Kinase-Glo ATP luminescence;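 active means inhibition above the screen-wide mean inhibition plus 3 SD, cut at about 21% in these data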
# S1P1 ag pot = agonists and agonism potentiators of human S1P1 receptor; P21453; S1P1 CRE-bla cells, forskolin, beta-lactamase FRET, potentiator mode; S1P1 agonist co-added at EC20, 2 nM; 100% = saturating reference agonist, 0% = basal; activation, % at 9.5 µM; 56,000 tested, 0.57% active;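 active means activation above a cutoff set at the mean activation of all tested compounds plus 3 SD, cut at about 54% in these data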;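 further: forskolin at 4 µM as EC80 and the EC20 agonist is SEW2871; 100% = SEW2871 at its EC100 plus forskolin at EC80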
# ROCK2 inh = inhibitors of human Rho kinase 2. O75116. purified ROCK2, Kinase-Glo ATP depletion luminescence. inhibition, % at 6 µM. 60,000 tested, 0.35% active. AID 604;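 active means inhibition above the screen-wide mean inhibition plus 3 SD, cut at about 18% in these data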;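 further: plate controls were DMSO wells for no effect and Y-27632 control wells after no-enzyme background subtraction for full effect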
# JNK3 blocker = inhibitors of human JNK3 kinase; P53779; purified JNK3 kinase activity, HTS; inhibition, % at 8 µM; 60,000 tested, 0.61% active; AID 746; in the data active means inhibition above about 17%;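 further: 0% = DMSO and 100% = reference inhibitor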
# MMP13 inh = MMP13 (human) collagenase inhibition; P45452; MMP-13 fTHP FRET cleavage, Mca fluorescence; inhibition, % at 4 µM; 65,000 tested, 0.07% active;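 active means inhibition above the mean of compound-free control plate wells plus 3 SD, cut at about 14% in these data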;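 further: 0% = DMSO wells and 100% = wells with reference MMP-13 inhibitor after basal subtraction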
# S1P3 agonist = activates the human S1P3 receptor | 60,000 tested, 0.1% active | S1P3 NFAT-BLA reporter cells, agonism, FRET ratio; relative to 1 µM S1P, basal subtracted | activation, % at 4.5 µM | Q99500;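 active means activation above the screen-wide mean plus 3 SD, cut at about 4.5% in these data, passing the limit was not always enough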
# Target sequence (Q99500 whole entry, looked up): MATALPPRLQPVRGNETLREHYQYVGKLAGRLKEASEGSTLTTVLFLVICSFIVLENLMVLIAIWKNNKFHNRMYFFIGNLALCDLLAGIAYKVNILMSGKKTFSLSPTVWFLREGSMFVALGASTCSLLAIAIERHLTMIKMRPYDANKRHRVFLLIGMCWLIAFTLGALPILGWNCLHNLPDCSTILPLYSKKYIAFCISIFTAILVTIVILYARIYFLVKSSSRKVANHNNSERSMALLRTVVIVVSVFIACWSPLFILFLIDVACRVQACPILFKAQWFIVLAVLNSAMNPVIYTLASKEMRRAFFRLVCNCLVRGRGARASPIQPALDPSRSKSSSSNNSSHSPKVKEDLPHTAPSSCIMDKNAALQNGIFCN
#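 Benchmarks: high control 1 µM S1P / System: stable CHO line with human S1P3, Gα16, NFAT-BLA reporter / Dosing: single compound concentration, 4.5 µM final / Timing: 4 h compound at 37 °C, 2 h substrate at RT / Measured by: FRET β-lactamase substrate fluorescence, excitation 405 nm, 460/535 nm emission ratio, background-subtracted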
# * marks the source's active call; other numbers are inactive results; · = no result given.
SMILES,PKA kinase inh,S1P1 ag pot,ROCK2 inh,JNK3 blocker,MMP13 inh,S1P3 agonist
O=c1ccc(=O)n2n1CC(O)C2,14.4,10.1,22.5*,2.0,-5.9,0.0
Cc1csc(NC(=O)C(Cc2ccccc2)n2cccc2)n1 (configuration not stated),2.7,81.2*,1.4,-3.5,0.5,0.1
COC(=O)c1ccc2nc(C(F)(F)F)[nH]c2c1,4.1,0.1,5.3,-3.6,-3.4,0.4
CC(=O)N=c1c(C#N)cc2c(=O)n3cccc(C)c3nc2n1CC(C)C,6.4,-14.7,-1.7,5.6,-209.3,-0.3
CCC1S/C(=C(\C#N)C(=O)NCc2ccco2)N(c2ccc(F)cc2)C1=O (configuration not stated),8.9,-16.5,2.2,-4.2,2.4,-0.5
CC(C)Cc1nnc(NS(=O)(=O)c2ccc(Cl)cc2)s1,7.0,12.5,-0.3,13.1,5.6,-0.3
Cc1nn(-c2ccccc2)c(Oc2ccc(F)cc2)c1/C=N/n1cnnc1,10.6,-14.2,0.6,-7.0,2.0,-0.5
COCCN(CCOC)S(=O)(=O)c1ccc(C(=O)Nc2nc(-c3ccncc3)cs2)cc1,12.4,-10.8,19.3*,5.7,5.6,-1.3
Cc1ccccc1-c1n[nH]c(=S)o1,-6.7,-7.4,0.9,27.3*,7.3,-1.1
Cc1oc(-c2ccccc2)nc1CS(=O)CC(=O)N1CCc2ccccc2C1 (configuration not stated),-10.0,8.2,0.8,-4.5,-0.4,-0.4
Cc1ccc2c(c1)c1c3n2CCN(C(=O)Cn2c(-c4ccccc4)noc2=O)C3CCC1 (configuration not stated),-5.6,8.1,21.2*,0.9,-20.0,-0.9
COc1cc(C(=O)NCc2cn3ccccc3n2)cc(OC)c1OC,8.0,-24.7,4.1,57.9*,-0.4,-1.3
Cn1c(C(C#N)C2=C(Cl)C(=O)N(c3ccccc3)C2=O)nc2ccccc21 (configuration not stated),-3.5,27.4,-0.3,-1.1,-8.1,-0.8
CCOc1ccc2ccccc2c1C(=O)Nc1cc(=O)n(C)c(=O)n1C,3.0,-2.2,3.2,-1.4,-10.8,0.5
CCC1S/C(=C(\C#N)C(N)=O)N(c2ccc(F)cc2)C1=O (configuration not stated),13.3,-7.5,1.3,30.7*,6.7,-0.6
CCCCNc1cc(C(=O)O)cc(S(N)(=O)=O)c1Oc1ccccc1,-5.5,1.9,2.4,-3.9,-25.3,-1.4
Nc1nc(CSc2ccccn2)nc(Nc2ccccc2)n1,0.5,·,·,·,-0.3,·
CC(C)c1ccc(OCc2nc(-c3ccccn3)no2)c(Br)c1,-3.6,85.5*,-4.8,-1.9,-9.2,-1.9
O=C(O)CCSc1ccc2ccccc2n1,2.8,-11.8,3.5,27.9*,-2.2,-2.1
O=C(C1CCC1)N1CCc2cc(S(=O)(=O)Nc3ccc4c(c3)OCCO4)ccc21,10.7,114.8*,5.7,3.9,-1.2,-0.7
Cc1ccc(Cl)cc1N1CCN(C(=O)C2CCN(c3nnc(-n4cccc4)s3)CC2)CC1,7.9,87.4*,2.7,2.4,6.7,-1.9
O=C1c2ccccc2-c2onc3ccc(NCc4ccco4)c1c23,5.8,-22.6,-7.3,32.9*,0.0,-4.5
CCOC(=O)c1cccc(NC(=O)C2CCCN2S(=O)(=O)c2cccc3cccnc23)c1 (configuration not stated),3.8,2.3,2.1,5.9,2.4,-1.1
CCOC(=O)c1ccc(CNC(=O)Cn2nnc(-c3ccc(C)cc3)n2)o1,9.2,32.3,3.0,4.7,6.9,-0.7
CCCc1cc(C(=O)N(C2CCCCC2)C2CCCCC2)no1,6.0,13.1,1.5,6.3,-1.1,58.0*
SMILES,PKA kinase inh,S1P1 ag pot,ROCK2 inh,JNK3 blocker,MMP13 inh,S1P3 agonist
CCn1c(SCC(=O)c2cc(C)n(-c3ccc(C(=O)OC)cc3)c2C)nnc1-c1cccnc1,7.3,-8.2,2.5,4.5,-7.3,-0.5
Cc1cc(C)n2nc3nc(N4CCCC4)nc(-c4ccccc4)c3c2n1,13.2,8.8,6.8,1.0,-45.6,-0.5
c1nc(NC2CCCCC2)c2[nH]cnc2n1,39.1*,-1.3,34.3*,8.4,-1.3,-2.4
COC(=O)c1ccc(C2CC(=O)Nc3cc(OC)c(OC)c(OC)c32)cc1 (configuration not stated),7.2,·,9.0,-5.4,5.5,-0.2
COC(=O)c1cn(CCOc2ccccc2)c2ccccc12,-3.0,-15.6,-0.8,5.1,2.6,-0.6
O=C(Nc1cccc(C(F)(F)F)c1)C1CCCN1S(=O)(=O)c1cccc2cccnc12 (configuration not stated),4.9,71.2*,4.5,0.7,-2.5,-0.1
